pIC50: −log10 of the molar value. Calls of active or inactive are those of the source. The calls are words filed in the database; no cut-off is given here.
Experiments:
[1] = tested on: Mus musculus; assay: Plasma concentration in BALB/c mouse at 50 mg/kg, po; type: ADME, organism-based; design: dose 50 mg/kg, route oral; settings: in vivo
How it was run: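 Compound given orally at 50 mg/kg as a solution in PEG400/Tween80/water (40:10:50) to three Balb/C mice. Plasma sampled over 4 h after dosing; AUC(0-4h), Cmax and 4 h concentration reported.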

[2] = tested on: L2987; assay: Antitumor activity against human L2987 cells xenografted in athymic mouse at 60 mg/kg, po qd for 14 days; type: functional; settings: L2987, 336 h, read-out: TGI
How it was run: (§1)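 Xenograft-bearing mice dosed orally once daily in propylene glycol/Tween80/water (40:10:50). TGI taken as percent tumor growth inhibition during treatment; significance from mean tumor weight at end of treatment; body weight loss and morbidity monitored.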

[3] = target: T1, Epidermal growth factor receptor and ErbB2 (HER1 and HER2) (Homo sapiens) (UniProt P04626+P00533); assay: Inhibition of epidermal growth factor-induced HER1/HER2 heterodimer formation in human AU565 cells at 1 uM by immunoprecipitation; type: cell-based
[4] = AUC (0 to 24 hrs) in cynomolgus monkey at 5 mg/kg, po; type: ADME, organism-based, Macaca fascicularis; design: time < 24 hr, dose 5 mg/kg, route oral; settings: plasma
How it was run: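 Monkeys were dosed orally at 5 mg/kg as a solution in PEG400/Tween80/water (50:0.1:50).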

[5] = Oral bioavailability in mouse at 120 mg/kg; type: ADME, organism-based; settings: in vivo
[6] = tested on: NCI-N87; assay: Antitumor activity against human NCI-N87 cells xenografted in athymic mouse at 120 mg/kg, po qd for 21 days; type: functional; settings: NCI-N87, 504 h, read-out: TGI; how it was run: as §1
[7] = Antitumor activity against human GEO cells xenografted in athymic mouse at 60 mg/kg, po qd for 14 days; type: functional; settings: 336 h, read-out: TGI; how it was run: as §1
[8] = Clearance in dog at 1.5 mg/kg, iv; type: ADME, organism-based, Canis lupus familiaris; design: dose 1.5 mg/kg, route intravenous; settings: in vivo
[9] = Antitumor activity against human KPL4 cells xenografted in athymic mouse at 60 mg/kg, po qd for 21 days; type: functional; settings: KPL4, 504 h, read-out: TGI; how it was run: as §1
[10] = Volume of distribution at steady state in mouse at 25 mg/kg, iv; type: ADME, organism-based; design: dose 25 mg/kg, route intravenous; settings: in vivo, read-out: Vdss
How it was run: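 Mouse PK, average of three animals. Solution formulation in PG/Tween80/water (40:10:50), given orally at 120 mg/kg or iv at 25 mg/kg. Tmax taken from the oral arm; Vss taken from the iv arm.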

[11] = tested on: L2987; assay: Antitumor activity against human L2987 cells xenografted in athymic mouse at 180 mg/kg, po qd for 14 days; type: functional; settings: L2987, 336 h, read-out: TGI; how it was run: as §1
[12] = organism: Mus musculus; assay: Toxicity in athymic mouse bearing human tumor cells assessed as mortality; type: organism-based
How it was run: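 Mice carried human tumor xenografts (L2987, GEO, KPL4, N87) and were dosed orally once daily in propylene glycol/Tween80/water (40:10:50), with a q.d. × 21 schedule given. The L2987 dose levels included 30, 60 and 180 mg/kg. Toxicity was monitored during treatment as significant weight loss or morbidity.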

[13] = Oral bioavailability in cynomolgus monkey at 5 mg/kg; type: ADME, organism-based, Macaca fascicularis; settings: in vivo
[14] = Protein binding in dog plasma at 10 uM by equilibrium dialysis; type: ADME, cell-free, Canis lupus familiaris; settings: read-out: PPB (converted)
[15] = Protein binding in mouse plasma at 10 uM by equilibrium dialysis; type: ADME, cell-free; settings: read-out: PPB (converted)
[16] = Volume of distribution at steady state in dog at 1.5 mg/kg, iv; type: ADME, organism-based, Canis lupus familiaris; design: dose 1.5 mg/kg, route intravenous; settings: in vivo, read-out: Vdss
How it was run: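 Dog PK, average of two animals. Compound dosed as a PEG400/Tween80/water (50:0.1:50) solution, orally at 25 mg/kg and iv at 1.5 mg/kg. Oral data give Tmax; iv data give Vss.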

[17] = Intrinsic permeability in human Caco-2 cells; type: ADME, cell-based; settings: read-out: permeability
[18] = Cmax in dog at 25 mg/kg, po; type: ADME, organism-based, Canis lupus familiaris; design: dose 25 mg/kg, route oral; settings: in vivo
[19] = Mean residence time in cynomolgus monkey at 5 mg/kg, iv; type: ADME, organism-based, Macaca fascicularis; design: dose 5 mg/kg, route intravenous; settings: in vivo
[20] = target: Voltage-gated inwardly rectifying potassium channel KCNH2 (Homo sapiens, UniProt Q12809); assay: Inhibition of human ERG expressed in HEK cells; type: cell-based, HEK293
Voltage-gated inwardly rectifying potassium channel KCNH2, sequence (Q12809 whole entry): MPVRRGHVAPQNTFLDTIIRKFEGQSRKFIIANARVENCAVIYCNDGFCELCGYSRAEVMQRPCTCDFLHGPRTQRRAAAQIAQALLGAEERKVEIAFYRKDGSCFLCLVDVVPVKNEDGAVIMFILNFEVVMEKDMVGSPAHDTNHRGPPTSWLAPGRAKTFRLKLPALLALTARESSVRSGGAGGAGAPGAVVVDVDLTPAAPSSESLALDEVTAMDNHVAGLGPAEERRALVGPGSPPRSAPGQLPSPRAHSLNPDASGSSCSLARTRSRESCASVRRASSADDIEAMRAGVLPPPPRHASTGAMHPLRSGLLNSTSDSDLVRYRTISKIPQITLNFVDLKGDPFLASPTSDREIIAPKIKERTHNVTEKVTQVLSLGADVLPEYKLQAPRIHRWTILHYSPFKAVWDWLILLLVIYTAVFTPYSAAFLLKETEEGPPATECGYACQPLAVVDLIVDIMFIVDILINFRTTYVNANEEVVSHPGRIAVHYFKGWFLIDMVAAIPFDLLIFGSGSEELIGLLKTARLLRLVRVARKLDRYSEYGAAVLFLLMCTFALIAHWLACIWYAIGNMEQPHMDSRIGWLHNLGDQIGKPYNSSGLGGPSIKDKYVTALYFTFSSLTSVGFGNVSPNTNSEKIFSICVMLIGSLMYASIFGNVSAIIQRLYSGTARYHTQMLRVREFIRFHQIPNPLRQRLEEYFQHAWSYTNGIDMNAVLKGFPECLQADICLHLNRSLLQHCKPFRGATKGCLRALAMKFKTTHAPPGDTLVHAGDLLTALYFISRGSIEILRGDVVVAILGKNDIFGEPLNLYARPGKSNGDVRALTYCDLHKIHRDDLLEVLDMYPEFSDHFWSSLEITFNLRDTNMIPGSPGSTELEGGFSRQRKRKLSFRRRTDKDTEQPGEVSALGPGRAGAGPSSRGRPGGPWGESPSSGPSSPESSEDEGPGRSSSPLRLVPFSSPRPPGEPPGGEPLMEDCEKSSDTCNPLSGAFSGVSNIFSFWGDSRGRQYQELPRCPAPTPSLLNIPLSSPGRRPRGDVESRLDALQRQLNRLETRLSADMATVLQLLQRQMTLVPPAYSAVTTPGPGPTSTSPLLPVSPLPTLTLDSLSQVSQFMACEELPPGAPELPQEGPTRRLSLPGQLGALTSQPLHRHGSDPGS

[21] = Half life in mouse plasma at 120 mg/kg, po; type: ADME, organism-based; design: dose 120 mg/kg, route oral
[22] = target: Cytochrome P450 2D6 (Homo sapiens, UniProt P10635); assay: Inhibition of human CYP2D6; type: ADME
Cytochrome P450 2D6, sequence (P10635 whole entry): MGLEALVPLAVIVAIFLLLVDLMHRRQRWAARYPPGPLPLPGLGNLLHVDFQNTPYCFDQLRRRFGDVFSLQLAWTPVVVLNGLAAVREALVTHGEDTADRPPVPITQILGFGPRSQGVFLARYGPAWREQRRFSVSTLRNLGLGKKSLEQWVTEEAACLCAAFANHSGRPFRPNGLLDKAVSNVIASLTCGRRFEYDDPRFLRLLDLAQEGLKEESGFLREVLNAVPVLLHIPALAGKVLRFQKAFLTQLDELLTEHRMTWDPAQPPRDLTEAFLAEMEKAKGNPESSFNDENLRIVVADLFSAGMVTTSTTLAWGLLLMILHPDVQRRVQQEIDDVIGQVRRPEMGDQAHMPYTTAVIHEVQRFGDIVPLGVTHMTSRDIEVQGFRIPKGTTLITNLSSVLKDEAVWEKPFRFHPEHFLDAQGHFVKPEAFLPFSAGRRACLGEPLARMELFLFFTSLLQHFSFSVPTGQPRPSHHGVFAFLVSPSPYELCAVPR

[23] = tested on: NCI-N87; assay: Antitumor activity against human NCI-N87 cells xenografted in athymic mouse at 60 mg/kg, po qd for 21 days; type: functional; settings: NCI-N87, 504 h, read-out: TGI; how it was run: as §1
[24] = tested on: NCI-N87; assay: Antitumor activity against human NCI-N87 cells xenografted in athymic mouse at 180 mg/kg, po qd for 21 days; type: functional; settings: NCI-N87, 504 h, read-out: TGI; how it was run: as §1
[25] = Effect on action potential parameters in rabbit purkinje fiber up to 30 uM; type: ADME, tissue-based, Oryctolagus cuniculus
[26] = Antiproliferative activity against mouse SAL2 cells after 72 hrs by MTT assay; type: functional, cell-based; settings: SAL2, 72 h
[27] = tested on: L2987; assay: Antitumor activity against human L2987 cells xenografted in athymic mouse at 30 mg/kg, po qd for 14 days; type: functional; settings: L2987, 336 h, read-out: TGI; how it was run: as §1
[28] = target: T1, Epidermal growth factor receptor and ErbB2 (HER1 and HER2) (Homo sapiens); assay: Inhibition of HER1/HER2 phosphorylation in human N87 cells by Western blot; type: cell-based; settings: NCI-N87
[29] = AUC (0 to 24 hrs) in mouse at 120 mg/kg, po; type: ADME, organism-based; design: time < 24 hr, dose 120 mg/kg, route oral; settings: plasma
How it was run: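 Mice were dosed orally at 120 mg/kg as a solution in PG/Tween80/water (40:10:50).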

[30] = target: Epidermal growth factor receptor (Homo sapiens, UniProt P00533); assay: Inhibition of human recombinant HER1 expressed in Sf9 cells by liquid scintillation counting
Epidermal growth factor receptor, sequence (P00533 whole entry): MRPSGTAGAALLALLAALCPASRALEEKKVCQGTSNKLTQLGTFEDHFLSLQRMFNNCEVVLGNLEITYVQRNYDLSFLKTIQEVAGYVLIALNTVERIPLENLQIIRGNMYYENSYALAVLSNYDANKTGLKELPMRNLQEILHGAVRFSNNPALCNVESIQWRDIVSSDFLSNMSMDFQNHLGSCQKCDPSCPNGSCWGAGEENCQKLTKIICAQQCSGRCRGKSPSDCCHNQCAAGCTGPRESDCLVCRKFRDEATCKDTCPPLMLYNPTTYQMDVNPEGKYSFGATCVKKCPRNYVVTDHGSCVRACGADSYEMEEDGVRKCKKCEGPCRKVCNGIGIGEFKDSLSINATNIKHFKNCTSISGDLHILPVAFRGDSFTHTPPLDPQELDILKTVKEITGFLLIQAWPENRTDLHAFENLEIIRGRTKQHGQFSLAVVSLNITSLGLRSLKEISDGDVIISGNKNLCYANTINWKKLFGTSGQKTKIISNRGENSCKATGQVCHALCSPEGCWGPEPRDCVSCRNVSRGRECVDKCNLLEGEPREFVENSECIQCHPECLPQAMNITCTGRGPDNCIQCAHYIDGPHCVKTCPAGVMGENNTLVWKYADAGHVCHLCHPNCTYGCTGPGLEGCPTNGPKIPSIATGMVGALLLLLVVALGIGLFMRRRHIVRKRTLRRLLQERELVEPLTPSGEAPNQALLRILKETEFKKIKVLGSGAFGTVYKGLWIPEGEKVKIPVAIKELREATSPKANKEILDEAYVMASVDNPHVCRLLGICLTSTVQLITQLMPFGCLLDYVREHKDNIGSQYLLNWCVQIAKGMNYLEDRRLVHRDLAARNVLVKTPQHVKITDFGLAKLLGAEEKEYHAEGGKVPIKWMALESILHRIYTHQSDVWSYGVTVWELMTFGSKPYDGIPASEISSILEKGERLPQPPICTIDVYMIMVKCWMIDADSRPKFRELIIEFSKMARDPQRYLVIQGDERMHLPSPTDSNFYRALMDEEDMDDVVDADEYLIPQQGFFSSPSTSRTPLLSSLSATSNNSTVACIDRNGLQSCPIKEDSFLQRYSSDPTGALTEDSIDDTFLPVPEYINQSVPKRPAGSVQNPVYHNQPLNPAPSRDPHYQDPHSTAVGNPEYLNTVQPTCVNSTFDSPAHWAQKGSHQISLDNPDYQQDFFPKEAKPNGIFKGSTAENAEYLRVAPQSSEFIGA

[31] = Oral bioavailability in dog at 25 mg/kg; type: ADME, organism-based, Canis lupus familiaris; settings: in vivo
[32] = target: Cytochrome P450 2C19 (Homo sapiens, UniProt P33261); assay: Inhibition of human CYP2C19; type: ADME
Cytochrome P450 2C19, sequence (P33261 whole entry): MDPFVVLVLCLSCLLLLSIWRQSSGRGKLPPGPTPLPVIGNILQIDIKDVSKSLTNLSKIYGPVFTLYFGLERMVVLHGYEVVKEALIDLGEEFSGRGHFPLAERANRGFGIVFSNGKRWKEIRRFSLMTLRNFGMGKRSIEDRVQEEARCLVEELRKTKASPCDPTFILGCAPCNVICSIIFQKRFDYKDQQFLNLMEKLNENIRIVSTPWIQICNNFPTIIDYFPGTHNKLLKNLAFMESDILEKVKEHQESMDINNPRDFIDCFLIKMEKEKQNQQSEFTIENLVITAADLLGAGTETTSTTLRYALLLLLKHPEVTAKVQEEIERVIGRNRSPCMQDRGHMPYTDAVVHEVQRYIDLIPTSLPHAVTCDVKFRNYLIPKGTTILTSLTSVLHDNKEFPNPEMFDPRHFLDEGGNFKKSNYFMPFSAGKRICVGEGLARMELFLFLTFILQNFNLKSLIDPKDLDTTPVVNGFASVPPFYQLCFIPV

[33] = target: Cytochrome P450 2C9 (Homo sapiens, UniProt P11712); assay: Inhibition of human CYP2C9; type: ADME
Cytochrome P450 2C9, sequence (P11712 whole entry): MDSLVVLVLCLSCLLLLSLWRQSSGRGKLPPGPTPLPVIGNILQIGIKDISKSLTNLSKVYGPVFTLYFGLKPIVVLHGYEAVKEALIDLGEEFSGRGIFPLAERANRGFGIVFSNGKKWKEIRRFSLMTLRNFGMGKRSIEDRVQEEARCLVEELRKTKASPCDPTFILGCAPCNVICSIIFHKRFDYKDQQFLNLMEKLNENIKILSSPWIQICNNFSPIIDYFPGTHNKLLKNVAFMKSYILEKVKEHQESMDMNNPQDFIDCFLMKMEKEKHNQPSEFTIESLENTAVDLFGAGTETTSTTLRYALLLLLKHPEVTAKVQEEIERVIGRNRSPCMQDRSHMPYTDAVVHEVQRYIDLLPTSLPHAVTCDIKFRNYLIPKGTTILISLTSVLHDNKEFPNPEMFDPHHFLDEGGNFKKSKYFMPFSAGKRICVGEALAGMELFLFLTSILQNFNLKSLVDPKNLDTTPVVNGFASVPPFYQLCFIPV

## Cc1c(NC(=O)OC[C@@H]2COCCN2)cn2ncnc(Nc3ccc4c(cnn4Cc4cccc(F)c4)c3)c12 [AC-480]
[1]
  concentration: 4100 nM
[2]
  inhibition in vivo at 60 mg/kg: 58%
[3]
  inhibition: Active
[4]
  AUC(0-t) at 24 h: 3.6 µM·h
[5]
  bioavailability: 83%
[6]
  inhibition in vivo at 120 mg/kg: 81%
[7]
  inhibition in vivo at 60 mg/kg: 39%
[8]
  clearance: 24.8 mL/min/kg
[9]
  inhibition in vivo at 60 mg/kg: 61%
[10]
  Vd: 4.7 L/kg
[11]
  inhibition in vivo at 180 mg/kg: 99%
[12]
  Activity: Non-toxic
[13]
  bioavailability: 31%
[14]
  fraction unbound at 10 µM: 0.029
[15]
  fraction unbound at 10 µM: 0.017
[16]
  Vd: 10.1 L/kg
[17]
  Papp: 21.4 ×10⁻⁶ cm/s
[18]
  Cmax: 1200 nM
[19]
  MRT: 6.4 h
[20]
  pIC50: 5.40
[21]
  half-life: 2.7 h
[22]
  pIC50: < 4.40
[23]
  inhibition in vivo at 60 mg/kg: 39%
[24]
  inhibition in vivo at 180 mg/kg: 71%
[25]
  Activity: Non-toxic
[26]
  pIC50: 6.62
[27]
  inhibition in vivo at 30 mg/kg: < 50%
[28]
  inhibition: Dose-dependent effect
[29]
  AUC(0-t) at 24 h: 147 µM·h
[30]
  pIC50: 7.49
[31]
  bioavailability: 49%
[32]
  pIC50: 5.00
[33]
  pIC50: 4.92

Reference: ChEMBL document CHEMBL1154610, “Discovery and preclinical evaluation of [4-[[1-(3-fluorophenyl)methyl]-1H-indazol-5-ylamino]-5-methylpyrrolo[2,1-f][1,2,4]triazin-6-yl]carbamic acid, (3S)-3-morpholinylmethyl ester (BMS-599626), a selective and orally efficacious inhibitor of human epidermal growth factor receptor 1 and 2 kinases” (J Med Chem, 2009)
